The values that follow come from ChEMBL document CHEMBL4390658, “Rational design of allosteric modulators of the aromatase enzyme: An unprecedented therapeutic strategy to fight breast cancer” (Eur J Med Chem, 2019).

SMILES strings stand for the structures. A value given as a limit tells only on which side of the number the result lay.

One series concerns MCF7. The series is described as follows: Growth inhibition of human MCF7 cells incubated for 72 hrs by cell counting based method. Type of series: functional. Conditions: MCF7, 72 h. In short, it runs like this: (§1)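 MCF-7 (ER+) and MDA-MB-231 (ER−) cells from ATCC, seeded at 50000 cells/well in triplicate. After 24 h, exposed for 72 h to graded concentrations, up to 200 µM. Cells trypsinized and counted electronically. Means of three independent experiments, each in triplicate, used for dose-response curves and GI50.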

The subject of a further series is MDA-MB-231. The series is described as follows: Growth inhibition of human MDA-MB-231 cells incubated for 72 hrs by cell counting based method. The class given is functional. To be noted: MDA-MB-231, 72 h. In short, it runs like this:
as §1

Series [1] addresses T1, Aromatase (Homo sapiens, UniProt P11511).
T1 sequence (P11511 whole entry): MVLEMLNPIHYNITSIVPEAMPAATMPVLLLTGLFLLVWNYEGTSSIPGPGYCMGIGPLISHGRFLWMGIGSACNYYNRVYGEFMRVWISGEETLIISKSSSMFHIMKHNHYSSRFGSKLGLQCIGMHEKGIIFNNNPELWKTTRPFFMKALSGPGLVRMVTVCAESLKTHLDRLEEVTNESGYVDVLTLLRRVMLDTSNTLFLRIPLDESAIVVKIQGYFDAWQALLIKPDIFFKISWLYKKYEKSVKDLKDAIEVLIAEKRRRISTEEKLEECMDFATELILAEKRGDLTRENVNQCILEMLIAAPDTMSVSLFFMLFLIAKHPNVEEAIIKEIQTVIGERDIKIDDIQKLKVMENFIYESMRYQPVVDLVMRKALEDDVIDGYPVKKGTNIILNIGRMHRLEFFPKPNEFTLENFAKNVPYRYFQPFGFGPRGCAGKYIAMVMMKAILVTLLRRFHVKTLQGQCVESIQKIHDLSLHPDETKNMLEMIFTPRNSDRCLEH
Description: Inhibition of recombinant human aromatase at 1 uM preincubated for 10 mins followed by substrate and beta-NADP+ addition and measured for 60 mins by fluorescence method. To be noted: 1 h, read-out: INH.

Series [2] has as its target T1, Aromatase. The series is described as follows: Inhibition of recombinant human aromatase at 100 uM preincubated for 10 mins followed by substrate and beta-NADP+ addition and measured for 60 mins by fluorescence method. Conditions: 1 h. The method in brief:
(§2)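 Single-concentration screen of recombinant human aromatase with an NADPH-generating system, at 100 and 200 µM inhibitor, DMSO ≤0.25% (v/v) final. Mix preincubated 10 min at 37°C, then fluorogenic substrate plus β-NADP+ added. Fluorescence read at 488/527 nm over 60 min. % inhibition taken from the RFU ratio of control to test, in triplicate.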

Series [3] has as its target T1, Aromatase. The series is described as follows: Inhibition of recombinant human aromatase at 200 uM preincubated for 10 mins followed by substrate and beta-NADP+ addition and measured for 60 mins by fluorescence method. Conditions: 1 h. In short, it runs like this:
as §2

Series [4] addresses T1, Aromatase. The series is described as follows: Inhibition of recombinant human aromatase preincubated for 10 mins followed by substrate and beta-NADP+ addition and measured for 60 mins by fluorescence method.
Series [5] addresses T1, Aromatase. The series is described as follows: Mixed type inhibition of recombinant human aromatase assessed as substrate Vmax preincubated for 10 mins followed by different substrate concentration and beta-NADP+ addition and measured for 60 mins by fluorescence method based Cornish-Bowden direct linear analysis (reference value: 91.5 /ms). To be noted: 1 h.
Series [6] concerns the target T1, Aromatase. Description: Mixed type inhibition of recombinant human aromatase assessed as Vmax preincubated for 10 min followed by different substrate concentration and beta-NADP+ addition measured for 60 mins by fluorescence method based Michaelis-menten analysis (reference value: 93.3 +/- 1.3 /ms). Conditions: 1 h.

One may read the GI50 as the concentration that inhibits growth by half. A lower GI50 goes with more potent growth inhibition. Turning to `N#Cc1ccc(C(c2ccc(C#N)cc2)n2cncn2)cc1` [LETROZOLE], the GI50 in the series on MCF7 was 4.1 µM; in the series on MDA-MB-231 it was more than 10 µM. The inhibition at 1 µM on Aromatase [1] stood at 91%.

On to `O=C(C=Cc1ccc(O)c(O)c1)NCC(=O)NC(Cc1ccccc1)C(=O)O` (configuration not stated), for which the inhibition at 100 µM on Aromatase [2] came to 10%. Further, on Aromatase [3], the inhibition at 200 µM turned out to be 13%.

For orientation: IC50 means the concentration needed to halve the response being measured. With `O=C(CCc1ccc(O)c(Cl)c1)NCc1csc(=O)[nH]1`, the IC50 at Aromatase [4] was 21.7 µM. In addition, the inhibition at 100 µM at Aromatase [2] came to 53%. Moreover, the inhibition at 200 µM on Aromatase [3] came to 69%. Moreover, the GI50 is 66.4 µM in the series with MCF7 and more than 200 µM in the series on MDA-MB-231. The Vmax at Aromatase [5] was determined as 78.7 U/ms; on Aromatase [6], 85.2 U/ms.

On to `CC(C)(C)NCC(O)COc1cccc2c1C[C@H](O)[C@H](O)C2` (some centres not stated) [NADOLOL], for which, on Aromatase [2], the inhibition at 100 µM stood at 0%. Moreover, at Aromatase [3], the inhibition at 200 µM stood at 0%.

Regarding `NC(CCC(=O)O)C(=O)NC(Cc1c[nH]c2ccccc12)C(=O)O` (configuration not stated), the inhibition at 100 µM on Aromatase [2] is 4%. For the same molecule, the inhibition at 200 µM on Aromatase [3] turned out to be 3%.

In the case of `CC[C@H](CO)N(Cc1ccccn1)C(=O)c1ccc(=O)[nH]c1`, the inhibition at 100 µM on Aromatase [2] was 2%. In addition, on Aromatase [3], the inhibition at 200 µM was 6%.

Turning to `O=C1c2c(O)ccc(O)c2C(=O)c2c(NCCCO)ccc(NCCCO)c21`, at Aromatase [4], the IC50 is 11 µM. The inhibition at 100 µM at Aromatase [2] amounted to 83%. Further, the inhibition at 200 µM at Aromatase [3] amounted to 92%. Also, the figures for the GI50 with MCF7 and with MDA-MB-231 were 17.9 µM and 6.8 µM, respectively. For the same molecule, the Vmax on Aromatase [5] stood at 16.2 U/ms; at Aromatase [6], 21.5 U/ms.

For `Cc1ccc(C(c2ccc(C)c(C)c2)C(O)C(O)C(O)C(O)CO)cc1C` (configuration not stated), on Aromatase [2], the inhibition at 100 µM is 5%. Moreover, the inhibition at 200 µM on Aromatase [3] stood at 8%.

Turning to `C[C@@H](NC(=O)c1ccc(=O)[nH]c1)c1ccc2[nH]c(=O)[nH]c2c1`, the inhibition at 100 µM at Aromatase [2] came to 27%. For the same molecule, on Aromatase [3], the inhibition at 200 µM is 41%.

Regarding `CC/C(=C(\c1ccc(O)cc1)c1ccc(OCCNC)cc1)c1ccccc1` [ENDOXIFEN], the IC50 at Aromatase [4] amounted to 6.1 µM. The inhibition at 100 µM on Aromatase [2] is 11%. For the same molecule, the inhibition at 200 µM at Aromatase [3] came to 58%.

Take `Nc1nc(O)cc(NC(=S)Nc2ccc(C(=O)O)cc2)n1`: the inhibition at 100 µM at Aromatase [2] was determined as 8%. For the same molecule, the inhibition at 200 µM on Aromatase [3] was found to be 8%.

`O=c1cc(CO)oc([C@H](Nc2ccccn2)c2ccccc2O)c1O`: the inhibition at 100 µM at Aromatase [2] is 0%. The inhibition at 200 µM on Aromatase [3] was 3%.

Turning to `COC(=O)c1ccc(NCC2=CC(=O)c3ccccc3C2=O)cc1`, the IC50 on Aromatase [4] stood at 95.3 µM. Further, the inhibition at 100 µM at Aromatase [2] was 86%. Also, on Aromatase [3], the inhibition at 200 µM is 97%. The concentration for 50% growth inhibition (GI50) with MCF7 was 22.1 µM; in the series on MDA-MB-231 it was 16.2 µM. For the same molecule, the values for the Vmax at Aromatase [5] and at Aromatase [6] were 60.6 U/ms and 79.3 U/ms, respectively.

Consider `CC[C@H](Nc1cc(C)nc(Nc2cccc(O)c2)n1)c1nccs1`, for which the IC50 at Aromatase [4] was determined as 5.1 µM. For the same molecule, the inhibition at 100 µM at Aromatase [2] worked out at 79%. For the same molecule, the inhibition at 200 µM at Aromatase [3] turned out to be 88%. In addition, the figures for the GI50 with MCF7 and with MDA-MB-231 were 21.3 µM and 58 µM, respectively. The Vmax at Aromatase [5] is listed as 15.1 U/ms; at Aromatase [6], 19.3 U/ms.

`COc1ccc([C@@H](O)CNC(=O)N[C@@H]2CCCCNC2=O)cc1`: on Aromatase [2], the inhibition at 100 µM stood at 4%. Also, the inhibition at 200 µM at Aromatase [3] amounted to 19%.

Turning to `O=C(NCc1cc[nH]c(=O)c1)c1ccc(COCC(F)(F)F)cc1`, the inhibition at 100 µM on Aromatase [2] was determined as 3%. Also, the inhibition at 200 µM on Aromatase [3] amounted to 3%.

Take `CCSC(C(O)C(O)C(O)C(O)CO)n1cnc2c(S)ncnc21` (configuration not stated): the inhibition at 100 µM on Aromatase [2] was found to be 2%. Also, on Aromatase [3], the inhibition at 200 µM amounted to 12%.

`O=C1c2c(O)cc(O)cc2O[C@H](c2ccc(O)c(O)c2)[C@H]1O` [(+)-TAXIFOLIN]: the inhibition at 100 µM on Aromatase [2] worked out at 46%. Also, the inhibition at 200 µM on Aromatase [3] amounted to 56%.

On to `N[C@@H]1CCN(Cc2cc(O)c3cc(F)ccc3n2)C[C@H]1O`, for which the IC50 on Aromatase [4] is 20.9 µM. On Aromatase [2], the inhibition at 100 µM was 39%. Also, the inhibition at 200 µM on Aromatase [3] was determined as 62%. Further, the GI50 in the series with MCF7 and in the series with MDA-MB-231 was more than 200 µM each time. In addition, the Vmax on Aromatase [5] is 50.7 U/ms; on Aromatase [6], 64.6 U/ms.

For `OCC(O)C(O)C(O)C(c1ccc(Cl)cc1)c1ccc(Cl)cc1` (configuration not stated), on Aromatase [2], the inhibition at 100 µM worked out at 11%. The inhibition at 200 µM on Aromatase [3] was 10%.
